Source: ChEMBL document CHEMBL1123045, “Synthesis of high specific activity [75Br]- and [77Br]bromperidol and tissue distribution studies in the rat” (J Med Chem, 1985)

What was measured:
Rattus norvegicus [1] = experiment: Distribution in rat lungs 4 hr after intravenous administration, injected dose/gm; format: ADME, organism-based, Lung; conditions: in vivo
Method in brief: (§1)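 Female Sprague-Dawley rats (300-320 g) under light ether anesthesia received a single injection of [77Br]-labeled tracer (50-100 µCi in 0.1 mL 0.9% NaCl, pH 3) into the femoral vein. Groups of five were decapitated at set times after a cardiac-puncture blood sample. Organs were dissected, blotted and weighed, and counted in a NaI(Tl) well γ-counter. Values are %ID/g against an injectate standard, mean ± SD (n=5).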

Rattus norvegicus [2] = experiment: Distribution in rat spleen 15 min after intravenous administration, injected dose/gm; format: ADME, organism-based; conditions: in vivo, 0.25 h; method in brief: as §1
Rattus norvegicus [3] = experiment: Distribution in rat kidney, 30 min after intravenous administration, injected dose/gm; format: ADME, organism-based; conditions: in vivo, 0.5 h
Method in brief: (§2)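 [77Br]Bromperidol at high specific activity (50-100 µCi in 0.1 mL 0.9% NaCl, pH 3) given into the femoral vein of 300-320-g female Sprague-Dawley rats under light ether anesthesia. At each time point, groups of five were decapitated after cardiac-puncture blood sampling. Organs were dissected, blotted, weighed and gamma-counted against an injectate standard. Values are % injected dose/g, mean ± SD, n=5.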

Rattus norvegicus [4] = experiment: Distribution in rat lungs 30 min after intravenous administration, injected dose/gm; format: ADME, organism-based, Lung; conditions: in vivo, 0.5 h; method in brief: as §1
Rattus norvegicus [5] = experiment: Distribution in rat pancreas 8 hr after intravenous administration, injected dose/gm; format: ADME, organism-based; conditions: in vivo; method in brief: as §1
Rattus norvegicus [6] = experiment: Distribution in blood of rat, 1 hr after intravenous administration, injected dose/gm; format: ADME, organism-based; conditions: in vivo; method in brief: as §2
Rattus norvegicus [7] = experiment: Distribution in rat spleen 4 hr after intravenous administration, injected dose/gm; format: ADME, organism-based; conditions: in vivo; method in brief: as §1
Rattus norvegicus [8] = experiment: Distribution in rat spleen 8 hr after intravenous administration, injected dose/gm; format: ADME, organism-based; conditions: in vivo; method in brief: as §1
Rattus norvegicus [9] = experiment: Distribution in rat intestine 1 hr after intravenous administration, injected dose/gm; format: ADME, organism-based; conditions: in vivo; method in brief: as §2
Rattus norvegicus [10] = experiment: Distribution in rat pancreas 1 hr after intravenous administration, injected dose/gm; format: ADME, organism-based; conditions: in vivo; method in brief: as §1
Rattus norvegicus [11] = experiment: Distribution in blood of rat, 30 min after intravenous administration, injected dose/gm; format: ADME, organism-based; conditions: in vivo, 0.5 h; method in brief: as §2
Rattus norvegicus [12] = experiment: Distribution in rat liver 6 hr after intravenous administration, injected dose/gm; format: ADME, organism-based; conditions: in vivo; method in brief: as §1
Rattus norvegicus [13] = experiment: Distribution in rat skin 15 min after intravenous administration, injected dose/gm; format: ADME, organism-based; conditions: in vivo, 0.25 h; method in brief: as §1
Rattus norvegicus [14] = experiment: Distribution in rat skin 30 min after intravenous administration, injected dose/gm; format: ADME, organism-based; conditions: in vivo, 0.5 h; method in brief: as §1
Rattus norvegicus [15] = experiment: Distribution in rat fat 15 min after intravenous administration, injected dose/gm; format: ADME, organism-based, Adipose tissue; conditions: in vivo, 0.25 h; method in brief: as §2
Rattus norvegicus [16] = experiment: Distribution in rat fat 4 hr after intravenous administration, injected dose/gm; format: ADME, organism-based, Adipose tissue; conditions: in vivo; method in brief: as §2
Rattus norvegicus [17] = experiment: Distribution in brain of rat, 8 hr after intravenous administered, injected dose/gm; format: ADME, organism-based; conditions: in vivo; method in brief: as §2
Rattus norvegicus [18] = experiment: Distribution in rat muscle 30 min after intravenous administration, injected dose/gm; format: ADME, organism-based, Muscle tissue; conditions: in vivo, 0.5 h; method in brief: as §1
Rattus norvegicus [19] = experiment: Distribution in rat pancreas 2 hr after intravenous administration, injected dose/gm; format: ADME, organism-based; conditions: in vivo; method in brief: as §1
Rattus norvegicus [20] = experiment: Distribution in rat pancreas 30 min after intravenous administration, injected dose/gm; format: ADME, organism-based; conditions: in vivo, 0.5 h; method in brief: as §1
Rattus norvegicus [21] = experiment: Distribution in rat uterus 6 hr after intravenous administration, injected dose/gm; format: ADME, organism-based; conditions: in vivo; method in brief: as §1
Rattus norvegicus [22] = experiment: Distribution in rat pancreas 4 hr after intravenous administration, injected dose/gm; format: ADME, organism-based; conditions: in vivo; method in brief: as §1
Rattus norvegicus [23] = experiment: Distribution in brain of rat, 1 hr after intravenous administered, injected dose/gm; format: ADME, organism-based; conditions: in vivo; method in brief: as §2
Rattus norvegicus [24] = experiment: Distribution in rat uterus 8 hr after intravenous administration, injected dose/gm; format: ADME, organism-based; conditions: in vivo; method in brief: as §1
Rattus norvegicus [25] = experiment: Distribution in rat skin 5 min after intravenous administration, injected dose/gm; format: ADME, organism-based; conditions: in vivo; method in brief: as §1
Rattus norvegicus [26] = experiment: Distribution in rat pancreas 5 min after intravenous administration, injected dose/gm; format: ADME, organism-based; conditions: in vivo; method in brief: as §1
Rattus norvegicus [27] = experiment: Distribution in rat liver 15 min after intravenous administration, injected dose/gm; format: ADME, organism-based; conditions: in vivo, 0.25 h; method in brief: as §2
Rattus norvegicus [28] = experiment: Distribution in rat kidney, 8 hr after intravenous administration, injected dose/gm; format: ADME, organism-based; conditions: in vivo; method in brief: as §2
Rattus norvegicus [29] = experiment: Distribution in rat skin 2 hr after intravenous administration, injected dose/gm; format: ADME, organism-based; conditions: in vivo; method in brief: as §1
Rattus norvegicus [30] = experiment: Distribution in rat liver 5 min after intravenous administration, injected dose/gm; format: ADME, organism-based; conditions: in vivo; method in brief: as §1
Rattus norvegicus [31] = experiment: Distribution in rat fat 1 hr after intravenous administration, injected dose/gm; format: ADME, organism-based, Adipose tissue; conditions: in vivo; method in brief: as §2
Rattus norvegicus [32] = experiment: Distribution in rat fat 5 min after intravenous administration, injected dose/gm; format: ADME, organism-based, Adipose tissue; conditions: in vivo; method in brief: as §2
Rattus norvegicus [33] = experiment: Distribution in blood of rat, 8 hr after intravenous administration, injected dose/gm; format: ADME, organism-based; conditions: in vivo; method in brief: as §2
Rattus norvegicus [34] = experiment: Distribution in rat skin 4 hr after intravenous administration, injected dose/gm; format: ADME, organism-based; conditions: in vivo; method in brief: as §1
Rattus norvegicus [35] = experiment: Distribution in rat liver 2 hr after intravenous administration, injected dose/gm; format: ADME, organism-based; conditions: in vivo; method in brief: as §2
Rattus norvegicus [36] = experiment: Distribution in rat intestine 5 min after intravenous administration, injected dose/gm; format: ADME, organism-based; conditions: in vivo; method in brief: as §2
Rattus norvegicus [37] = experiment: Distribution in rat heart 5 min after intravenous administration, injected dose/gm; format: ADME, organism-based; conditions: in vivo; method in brief: as §2
Rattus norvegicus [38] = experiment: Distribution in brain of rat, 4 hr after intravenous administered, injected dose/gm; format: ADME, organism-based; conditions: in vivo; method in brief: as §2
Rattus norvegicus [39] = experiment: Distribution in rat heart 1 hr after intravenous administration, injected dose/gm; format: ADME, organism-based; conditions: in vivo; method in brief: as §2
Rattus norvegicus [40] = experiment: Distribution in rat intestine 15 min after intravenous administration, injected dose/gm; format: ADME, organism-based; conditions: in vivo, 0.25 h; method in brief: as §2
Rattus norvegicus [41] = experiment: Distribution in rat liver 1 hr after intravenous administration, injected dose/gm; format: ADME, organism-based; conditions: in vivo; method in brief: as §2
Rattus norvegicus [42] = experiment: Distribution in rat muscle 8 hr after intravenous administration, injected dose/gm; format: ADME, organism-based, Muscle tissue; conditions: in vivo; method in brief: as §1
Rattus norvegicus [43] = experiment: Distribution in rat muscle 15 min after intravenous administration, injected dose/gm; format: ADME, organism-based, Muscle tissue; conditions: in vivo, 0.25 h; method in brief: as §1
Rattus norvegicus [44] = experiment: Distribution in brain of rat, 30 min after intravenous administered, injected dose/gm; format: ADME, organism-based; conditions: in vivo, 0.5 h; method in brief: as §2
Rattus norvegicus [45] = experiment: Distribution in rat uterus 4 hr after intravenous administration, injected dose/gm; format: ADME, organism-based; conditions: in vivo; method in brief: as §1
Rattus norvegicus [46] = experiment: Distribution in rat fat 2 hr after intravenous administration, injected dose/gm; format: ADME, organism-based, Adipose tissue; conditions: in vivo; method in brief: as §2
Rattus norvegicus [47] = experiment: Distribution in rat liver 4 hr after intravenous administration, injected dose/gm; format: ADME, organism-based; conditions: in vivo; method in brief: as §1
Rattus norvegicus [48] = experiment: Distribution in rat skin 8 hr after intravenous administration, injected dose/gm; format: ADME, organism-based; conditions: in vivo; method in brief: as §1
Rattus norvegicus [49] = experiment: Distribution in rat pancreas 15 min after intravenous administration, injected dose/gm; format: ADME, organism-based; conditions: in vivo, 0.25 h; method in brief: as §1
Rattus norvegicus [50] = experiment: Distribution in rat heart 6 hr after intravenous administration, injected dose/gm; format: ADME, organism-based; conditions: in vivo; method in brief: as §2

SMILES: O=C(CCCN1CCC(O)(c2ccc(Br)cc2)CC1)c1ccc(F)cc1 [BROMPERIDOL]
- Distribution (Rattus norvegicus [1]): 1.59%
- Distribution (Rattus norvegicus [2]): 3.29%
- Distribution (Rattus norvegicus [3]): 5.01%
- Distribution (Rattus norvegicus [4]): 5.8%
- Distribution (Rattus norvegicus [5]): 2.05%
- Distribution (Rattus norvegicus [6]): 0.06%
- Distribution (Rattus norvegicus [7]): 1.92%
- Distribution (Rattus norvegicus [8]): 1.86%
- Distribution (Rattus norvegicus [9]): 0.89%
- Distribution (Rattus norvegicus [10]): 4.23%
- Distribution (Rattus norvegicus [11]): 0.08%
- Distribution (Rattus norvegicus [12]): 4.16%
- Distribution (Rattus norvegicus [13]): 0.19%
- Distribution (Rattus norvegicus [14]): 0.2%
- Distribution (Rattus norvegicus [15]): 0.16%
- Distribution (Rattus norvegicus [16]): 0.15%
- Distribution (Rattus norvegicus [17]): 1.29%
- Distribution (Rattus norvegicus [18]): 0.23%
- Distribution (Rattus norvegicus [19]): 3.76%
- Distribution (Rattus norvegicus [20]): 5.2%
- Distribution (Rattus norvegicus [21]): 1.2%
- Distribution (Rattus norvegicus [22]): 3.51%
- Distribution (Rattus norvegicus [23]): 2.48%
- Distribution (Rattus norvegicus [24]): 1.15%
- Distribution (Rattus norvegicus [25]): 0.15%
- Distribution (Rattus norvegicus [26]): 3.16%
- Distribution (Rattus norvegicus [27]): 2.19%
- Distribution (Rattus norvegicus [28]): 1.77%
- Distribution (Rattus norvegicus [29]): 0.17%
- Distribution (Rattus norvegicus [30]): 1.03%
- Distribution (Rattus norvegicus [31]): 0.22%
- Distribution (Rattus norvegicus [32]): 0.05%
- Distribution (Rattus norvegicus [33]): 0.02%
- Distribution (Rattus norvegicus [34]): 0.14%
- Distribution (Rattus norvegicus [35]): 3.16%
- Distribution (Rattus norvegicus [36]): 0.39%
- Distribution (Rattus norvegicus [37]): 2.29%
- Distribution (Rattus norvegicus [38]): 1.61%
- Distribution (Rattus norvegicus [39]): 0.55%
- Distribution (Rattus norvegicus [40]): 0.91%
- Distribution (Rattus norvegicus [41]): 2.99%
- Distribution (Rattus norvegicus [42]): 0.1%
- Distribution (Rattus norvegicus [43]): 0.32%
- Distribution (Rattus norvegicus [44]): 2.82%
- Distribution (Rattus norvegicus [45]): 1.07%
- Distribution (Rattus norvegicus [46]): 0.18%
- Distribution (Rattus norvegicus [47]): 4.08%
- Distribution (Rattus norvegicus [48]): 0.14%
- Distribution (Rattus norvegicus [49]): 4.72%
- Distribution (Rattus norvegicus [50]): 0.39%
